M5 PAM = human M5 muscarinic receptor positive allosteric modulators, primary screen, CHO-K1 cells, Fluo-8 calcium fluorescence. CHO-K1 hM5, ACh EC20 PAM; 0% = ACh EC20, 100% = ACh EC100. activation, % at 3 µM. 0.3% of 360,000 active. AID 624038, 2012;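 active = activation above the run cutoff, the mean activation of all test compounds plus 3 SD, cut at about 18% in these data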
Target sequence (P08912 whole entry, looked up): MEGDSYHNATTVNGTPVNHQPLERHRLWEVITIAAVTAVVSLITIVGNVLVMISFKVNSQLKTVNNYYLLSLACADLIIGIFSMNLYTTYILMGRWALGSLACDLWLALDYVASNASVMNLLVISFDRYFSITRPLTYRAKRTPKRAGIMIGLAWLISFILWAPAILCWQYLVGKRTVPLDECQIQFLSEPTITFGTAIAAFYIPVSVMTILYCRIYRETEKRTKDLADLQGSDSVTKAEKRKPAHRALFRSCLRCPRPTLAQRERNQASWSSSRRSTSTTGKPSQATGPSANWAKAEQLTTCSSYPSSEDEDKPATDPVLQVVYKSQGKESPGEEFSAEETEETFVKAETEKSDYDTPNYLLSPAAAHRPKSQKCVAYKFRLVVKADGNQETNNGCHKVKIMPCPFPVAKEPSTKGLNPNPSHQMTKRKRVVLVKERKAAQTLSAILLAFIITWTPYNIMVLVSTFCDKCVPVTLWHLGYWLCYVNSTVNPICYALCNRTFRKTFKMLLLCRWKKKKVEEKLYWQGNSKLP
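system = human M5 receptor in CHO-K1 cells | compound = one concentration, 3 µM final (nominal) | schedule = Post-acetylcholine fluorescence recording 140 s | signal = Fluo-8 calcium dye fluorescence, kinetic read | benchmarks = low control EC20 acetylcholine (0%), high control EC100 acetylcholine (100%) | repeats = singlicate, one well per test compound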
CHRM5 antagonist = human M5 muscarinic receptor antagonists, primary screen, CHO cells, Fluo-8 calcium fluorescence. inhibition, % at 3 µM. Muscarinic acetylcholine receptor M5 (Homo sapiens), P08912. CHO-hM5 cells, ACh EC80. 0.59% of 360,000 active;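 active = inhibition above a per-plate cutoff, the mean of that plate's test compounds plus 3 SD, cut at about 27% in these data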;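 also: 0% = acetylcholine EC80 with DMSO and 100% = DMSO without agonist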
M4 PAM = human M4 muscarinic receptor positive allosteric modulators, primary screen, CHO-K1 cells, Fluo-8 calcium fluorescence. 0.4% of 360,000 active. AID 624126, 2012. CHO-K1 hM4/Gqi5, ACh EC20; 0% = ACh EC20, 100% = maximal ACh. Muscarinic acetylcholine receptor M4 (Homo sapiens), P08173. activation, % at 3 µM;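 active = activation above its plate's cutoff, the mean activation of sample wells plus 3 SD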
M4 antag = human M4 muscarinic receptor antagonists, primary screen, CHO cells, Fluo-8 calcium fluorescence | Muscarinic acetylcholine receptor M4 (Homo sapiens), P08173 | 0.73% of 360,000 active | CHO-hM4 cells, ACh EC80 | inhibition, % at 3 µM | AID 624125, 2012;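 active = inhibition above its plate's cutoff, the mean inhibition of sample wells plus 3 SD, cut at about 27% in these data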;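 also: 0% = acetylcholine EC80 with DMSO and 100% = DMSO without agonist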
M5 ag = human M5 muscarinic receptor agonists, primary screen, CHO-K1 cells, Fluo-8 calcium fluorescence | CHO-K1 hM5 cells; 0% DMSO wells, 100% maximal acetylcholine response | Muscarinic acetylcholine receptor M5 (Homo sapiens), P08912 | 0.19% of 360,000 active | activation, % at 3 µM;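 active = activation above the run's mean over test compounds plus 3 SD, cut at about 23% in these data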;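 also: signal is peak over basal fluorescence ratio across the kinetic read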
M4 ag = human M4 muscarinic receptor agonists, primary screen, CHO-K1 cells, Fluo-8 calcium fluorescence; Muscarinic acetylcholine receptor M4 (Homo sapiens), P08173; CHO-K1 hM4/Gqi5; vehicle 0%, full acetylcholine response 100%; activation, % at 3 µM; 0.14% of 360,000 active;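 active = activation above the run mean over all test wells plus 3 SD, cut at about 32% in these data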;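 also: peak over basal fluorescence ratio per well then scaled between controls; 0% = DMSO wells and 100% = acetylcholine at EC100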
An asterisk follows results filed as active; ! = not active in a repeat. The list is not random: actives were taken first. Their share in the collection is about 1.8%.

SMILES	M5 PAM	CHRM5 antagonist	M4 PAM	M4 antag	M5 ag	M4 ag
CCOC(=O)c1cnc2c(C)cc(Cl)cc2c1NCCCN1CCOCC1	2	1	-2	-10	-2	2
CCO[C@@H]1OC(C(=O)O)=C[C@H](c2ccc3c(c2)OCO3)[C@H]1CCCO	12	1	0	2	2	1
Cc1cc(-c2ccc(Cl)cc2)n2nc(N)nc2n1	0	-11	28*	-1	-2	0
COc1cc(/C=C2\CC/C(=C\c3ccc(OCCO)c(OC)c3)C2=O)ccc1OCCO	-17	26	-10	6	55*	10
Cc1c(C)c2c(c(C)c1O)CCC(C)(C(=O)O)O2 (configuration not stated)	0	2	-3	8	1	1
O=C(Cc1cccc2ccccc12)Nc1c(F)cccc1F	-3	3	-5	1	-4	1
NCCC(=O)N1c2ccccc2Sc2ccc(Cl)cc21	-33	61*	-14	38*	-20	14
COc1ccc(C(C(=O)NC2CCCCC2)N(CC2CCCO2)C(=O)C2COc3ccccc3O2)cc1OC (configuration not stated)	33*	-16	13	-12	-3	1
COc1ccc(N=C2CCS(=O)(=O)c3sccc32)cc1	5	3	-4	6	0	2
CCN(CC)CCOC(=O)C(c1ccccc1)C1CCCCC1 (configuration not stated)	-19	99*	-19	100*	-1	1
O=C(O)C(Cc1ccccc1-c1ccccc1)C(=O)O	-2	10	-3	2	0	0
Cc1cccc(NC(=O)CCCN2C(=O)C3CC=CCC3C2=O)c1 (configuration not stated)	-2	7	1	0	-4	0
COc1ccc(N2Cc3ccc(OC)c(OC)c3C2=O)cc1	-9	16	-18	60*	-3	0
CCOC(=O)c1cc(-c2ccccc2C)n(CC2CC(c3cccc([N+](=O)[O-])c3)=NO2)n1 (configuration not stated)	-14	9	-2	2	-9	6
CCCn1c(N)c(NCCN2CCOCC2)c(=O)[nH]c1=O	2	-3	1	-1	-2	1
CC(O)(c1cccnc1)c1nc(-c2ccc3ccccc3c2)cs1 (configuration not stated)	-10	22	-4	12	5	9
O=C1C=CC(=O)N1c1ccccc1N1C(=O)C=CC1=O	-2	0	4	-1	5	3
CCN(CC)c1ncnc2c1ncn2Cc1c(Cl)cccc1Cl	0	-9	22*	-9	-3	1
CN1CCN(NC(=O)C2CC2)CC1	5	-2	24	33*	-6	2
N#CCCN1CCN(CCC#N)C1=S	-7	8	0	-10	30*	1
Cc1ccc(NC(=S)N(CCCN2CCOCC2)Cc2cccs2)c(C)c1	4	4	0	-9	-4	1
O=C(NC1=NCCS1)c1ccc(F)c(S(=O)(=O)N2CCOCC2)c1	6	2	6	3	0	1
O=C1C2CCCCC2C(=O)N1c1ccc(NC2CCN(Cc3ccccc3)CC2)c([N+](=O)[O-])c1 (configuration not stated)	-23	32*	-40	16	-19	1
COc1ccc(S(=O)(=O)Nc2nc3c(s2)CCCC3)cc1	20*	-4	12	-7	6	4
COc1ccc(NC(=O)CCCCCn2nnc3ccccc3c2=O)cc1	4	-13	2	-2	1	3
SMILES	M5 PAM	CHRM5 antagonist	M4 PAM	M4 antag	M5 ag	M4 ag
CC(=O)c1sc(Nc2ccc(Oc3ccccc3)cc2)nc1C	-20	19	-15	34*	-5	7
CN(C)c1nnnn1-c1ccc(Oc2ncc(C(F)(F)F)cc2Cl)cc1	5	-13	-9	2	-4	0
COc1ccccc1NC(=O)Nc1nc(C(N)Cc2ccccc2)cs1 (configuration not stated)	-3	11	2	5	2	14
O=C(CSCc1ccc(C(=O)O)cc1)Nc1ccc2ccccc2c1	-5	2	13	34*	3	1
CC(C)Cn1c(-c2ccncc2)n[nH]c1=S	2	2	5	-6	-2	1
Cc1c(N2C(=O)SC(CC(=O)O)C2=O)c(=O)n(-c2ccccc2)n1C (configuration not stated)	20*	-2	6	-2	-3	1
O=c1[nH]c2ccccc2nc1/C=C(\O)c1cccs1	-16	14	-7	6	31*	12
CC1(C(=O)NS(=O)(=O)c2ccc(Br)cc2)CCN1C(=O)CCc1cccs1 (configuration not stated)	4	-8	11	-5	0	1
CCCCNc1c(-c2ccc(SC3CCCCC3)c(OC)c2)nc2ccc(C)cn12	-8	8	-5	35*!	4	4
O=C(O)CSc1nc2ccccc2nc1Cc1ccccc1F	3	11	-1	0	0	0
COc1ccc(Oc2c(C)oc3c(CN(C)C)c(O)ccc3c2=O)cc1	-16	2	-17	44*	-8	1
Cc1sc2ncnc(N3CCC(C(=O)N(C)CC(=O)Nc4ccccc4Cl)CC3)c2c1C	-16	-1	-2	11	-1	20
O=C(Nc1ccc(Br)c(C(F)(F)F)c1)c1ccccc1	-16	10	-10	0	-3	7
CC(C)(C)c1cc(-c2nc(N)nc(N)n2)c(O)c(C(C)(C)C)c1	24*	-13	10	-1	5	0
COc1ccc(NC(=O)c2c(Nc3ccccc3)sc(C(=O)c3ccc(F)cc3)c2N)cc1	-15	28*	-14	13	4	14
O=C(Nc1nccs1)Oc1ccccc1	-1	-2	28*	-14	-3	1
Cc1cccc(NC(=O)COC(=O)C2COc3ccccc3O2)c1C (configuration not stated)	3	6	6	3	0	0
Cn1c(=O)[nH]c(=O)c2c1nc([N+](=O)[O-])n2Cc1ccccc1	4	2	41*	-24	7	1

High-throughput results from PubChem BioAssay.
